Data on 1 molecule can be found in ChEMBL document CHEMBL4028906, “Allosteric Inhibitors of SHP2 with Therapeutic Potential for Cancer Treatment” (J Med Chem, 2017).

What is called AUC is concentration integrated over time. Low readings indicate low exposure, high ones high exposure. Broadly, the IC50 is the concentration needed to halve the response being measured. Read a high IC50 as lower potency.

Calls of active or inactive are those of the source. The rule behind the calls is not given here.

One series has as its system BT-474. Put plainly: Antiproliferative activity against human BT474 cells at 3 to 6 uM after 2 days by CellTiter-Glo assay. In kind it is functional, cell-based. The method, boiled down: (§1)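 3000 cells/well in 96-well plates, grown overnight, then inhibitor at indicated concentrations for 2 days (48 h). Viability by CellTiter-Glo; mean±s.d., n=3.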
Series [1] concerns the target T1, Tyrosine-protein phosphatase non-receptor type 11 (Homo sapiens) (UniProt Q06124).
T1 sequence (whole entry): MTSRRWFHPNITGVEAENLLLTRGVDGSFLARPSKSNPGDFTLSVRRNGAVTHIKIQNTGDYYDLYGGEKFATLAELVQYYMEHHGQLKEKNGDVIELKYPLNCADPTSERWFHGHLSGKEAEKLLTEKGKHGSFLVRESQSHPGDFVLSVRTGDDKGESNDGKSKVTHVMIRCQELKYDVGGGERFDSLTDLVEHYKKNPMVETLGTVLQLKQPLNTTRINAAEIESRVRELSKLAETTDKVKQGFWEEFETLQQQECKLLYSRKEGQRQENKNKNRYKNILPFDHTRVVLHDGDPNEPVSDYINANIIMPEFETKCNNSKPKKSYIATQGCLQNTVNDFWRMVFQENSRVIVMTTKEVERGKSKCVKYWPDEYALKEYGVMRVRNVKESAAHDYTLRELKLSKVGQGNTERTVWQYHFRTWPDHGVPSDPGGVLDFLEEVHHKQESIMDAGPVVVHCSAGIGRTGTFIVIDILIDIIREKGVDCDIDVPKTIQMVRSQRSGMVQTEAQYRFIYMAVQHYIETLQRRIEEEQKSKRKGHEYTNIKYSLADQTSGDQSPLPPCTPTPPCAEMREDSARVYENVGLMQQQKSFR
The series is described as follows: Allosteric inhibition of SHP2 in human SF268 cells assessed as downregulation of YAP-mediated CTGF gene expression ay 10 to 20 uM after 2 hrs by qRT-PCR analysis. It is filed as cell-based. The gist of the method:
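SF268 cells exposed to DMSO, 10 μM or 20 μM inhibitor for 2 h. RNA extracted, reverse-transcribed, and CTGF, CYR61, ANKRD1 and YAP mRNA quantified by qPCR; mean±s.d., n=3.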
In general terms: Real-time PCR tracks product formation cycle by cycle.

A short description of series [2]: AUC in nu/nu nude mouse at 10 mg/kg, po measured up to 24 hrs postdose by LC/MS/MS analysis. In kind it is ADME, organism-based. The arrangement: dose 10 mg/kg, time < 24 hr, route oral. Particulars: in vivo. The method, boiled down:
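Female nu/nu nude mice dosed IV via tail vein at 5 mg/kg or orally at 10 mg/kg. Blood sampled at 0.083, 0.25, 0.5, 1, 2, 4, 8 and 24 h post-dose (orbital sinus, terminal cardiac puncture; EDTA-2K). Plasma separated at 4 °C, precipitated with acetonitrile containing internal standard, quantified by LC/MS/MS.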

The test system of a further series is KYSE-520 cell line. The series is described as follows: Antiproliferative activity against human KYSE520 cells at 3 to 6 uM after 2 days by CellTiter-Glo assay. In kind it is functional, cell-based. The method, boiled down: as §1
The species entered for series [3] is Homo sapiens. The series is described as follows: Selectivity ratio of IC50 for PTP1B (unknown origin) expressed in Escherichia coli BL21(DE3) to IC50 for SHP2 E76A mutant (unknown origin) expressed in Escherichia coli BL21(DE3). The gist of the method: (§2)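 Ratio of IC50 values from one DIFMUP fluorescence assay (Ex/Em 358/455), room temperature, 0.1 M sodium acetate pH 5.0. His-tagged SHP2 E76A (1.5 nM) or counter-phosphatase purified from E. coli, preincubated 20 min with compound (eight 3-fold dilutions), then DIFMUP added for 20 min. DIFMUP was at Km for each counter-phosphatase. Duplicates; IC50 from at least three independent experiments.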

A further series relates to MV4-11. The series is described as follows: Antitumor activity against human MV4-11 cells xenografted in BALB/c mouse assessed as tumor growth inhibition at 10 mg/kg administered qd via oral gavage measured twice weekly relative to control. In kind it is functional. Particulars: MV4-11, po, read-out: TGI. The method, boiled down:
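Female BALB/c nude mice given subcutaneous MV4;11 cells (5×10^6, in 50% phenol red-free matrigel in PBS). Once tumours reached about 230 mm³, mice were randomised to vehicle or oral gavage once daily (10 ml/kg). Tumour volume was measured by caliper in two dimensions twice a week, along with body weight. Data given as mean±sem, with significance assessed on day 14.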

In series [4] the target is T1, Tyrosine-protein phosphatase non-receptor type 11 (Homo sapiens). Put plainly: Allosteric inhibition of SHP2 in human NCI-H661 cells assessed as downregulation of ERK1/2 activation at 10 uM by Western blot analysis. Particulars: TDE = time-dependent effect. In kind it is cell-based. A general note: In western blotting, separated proteins are transferred to a membrane and probed.

Series [5] can be described thus: Inhibition of SHP2 N58S mutant (unknown origin). Set-up: species or system Homo sapiens.
In series [6] the target is T1, Tyrosine-protein phosphatase non-receptor type 11 (Homo sapiens). The series is described as follows: Allosteric inhibition of SHP2 PTP domain (unknown origin) expressed in Escherichia coli BL21(DE3) using DIFMUP as substrate preincubated for 20 mins followed by substrate addition measured after 20 mins by phosphatase assay. The gist of the method: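 His-tagged SHP2 constructs expressed in E. coli BL21(DE3) (0.5 mM IPTG, 5 h, 30 °C) and Ni-column purified. 1.5 nM enzyme preincubated 20 min at room temperature with compound in 0.1 M sodium acetate pH 5.0. DIFMUP then added, 20 min further, fluorescence at 358/455 nm. Eight 3-fold dilutions, duplicate wells, IC50 from at least three independent experiments.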

The target in series [7] is Tyrosine-protein phosphatase non-receptor type 1 (Homo sapiens, UniProt P18031). The series is described as follows: Inhibition of PTP1B (unknown origin) expressed in Escherichia coli BL21(DE3) using DIFMUP as substrate preincubated for 20 mins followed by substrate addition measured after 20 mins by phosphatase assay. The gist of the method: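 Phosphatases purified from E. coli and run as for SHP2 E76A: 20 min room-temperature preincubation with compound in 0.1 M sodium acetate pH 5.0, then DIFMUP at each enzyme's Km, 20 min, fluorescence 358/455 nm. Eight 3-fold dilutions in duplicate; IC50 from at least three independent experiments.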
Tyrosine-protein phosphatase non-receptor type 1, sequence (P18031 whole entry): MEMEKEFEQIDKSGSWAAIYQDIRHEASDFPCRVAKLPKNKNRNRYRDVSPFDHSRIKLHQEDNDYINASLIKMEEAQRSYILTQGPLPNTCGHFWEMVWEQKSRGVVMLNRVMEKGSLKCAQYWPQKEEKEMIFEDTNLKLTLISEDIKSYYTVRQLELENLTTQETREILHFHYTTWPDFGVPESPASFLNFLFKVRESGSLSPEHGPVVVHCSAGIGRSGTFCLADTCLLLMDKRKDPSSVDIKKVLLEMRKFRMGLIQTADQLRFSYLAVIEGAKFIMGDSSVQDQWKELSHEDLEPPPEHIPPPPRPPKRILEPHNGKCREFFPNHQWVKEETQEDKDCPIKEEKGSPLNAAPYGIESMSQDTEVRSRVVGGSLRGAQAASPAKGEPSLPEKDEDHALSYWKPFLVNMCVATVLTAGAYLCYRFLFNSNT

The test system of a further series is KOPN-8. The series is described as follows: Antiproliferative activity against human KOPN8 cells at 3 to 6 uM after 2 days by CellTiter-Glo assay. In kind it is functional, cell-based. The gist of the method:
as §1

For series [8], the target named is T1, Tyrosine-protein phosphatase non-receptor type 11 (Homo sapiens). Put plainly: Allosteric inhibition of SHP2 in human NCI-H661 cells assessed as downregulation of phosphorylated ERK1/2 levels at 2.5 to 20 uM after 2 hrs by Western blot analysis. It is filed as cell-based. The gist of the method:
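NCI-H661 cells in 6-well plates exposed to inhibitor 2 h at 37 °C. RIPA lysates separated by SDS-PAGE, transferred to PVDF, milk-blocked, probed overnight at 4 °C for pERK1/2, ERK1/2, pAKT and AKT. Repeated at least three times.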

The test system of the next series is NCI-H1975. The series is described as follows: Antiproliferative activity against human NCI-H1975 cells at 3 to 6 uM after 2 days by CellTiter-Glo assay. It is filed as functional, cell-based. The method, boiled down: as §1
(Cellular ATP, detected with luciferase, serves as a proxy for viable cell number.)

For series [9], the target named is T1, Tyrosine-protein phosphatase non-receptor type 11 (Homo sapiens). Put plainly: Allosteric inhibition of SHP2 in human A549 cells harboring KRAS mutant assessed downregulation on ERK1/2 phosphorylation at 5 and 10 uM after 2 hrs by Western blot analysis. In kind it is cell-based.
Series [10] shares this target. The series is described as follows: Allosteric inhibition of SHP2 in human SF268 cells stably expressing Yap-Luc reporter assessed as reduction in YAP transcriptional activity after 12 hrs by Yap-luciferase reporter gene assay. In kind it is cell-based.
The species named for series [11] is Homo sapiens. The series is described as follows: Selectivity ratio of IC50 for LMW-PTP (unknown origin) expressed in Escherichia coli BL21(DE3) to IC50 for SHP2 E76A mutant (unknown origin) expressed in Escherichia coli BL21(DE3). The method, boiled down: as §2
The test system of the next series is KMS-11. The series is described as follows: Antiproliferative activity against human KMS11 cells at 3 to 6 uM after 2 days by CellTiter-Glo assay. In kind it is functional, cell-based. The method, boiled down:
as §1

For the molecule `CC1(N)CCN(c2nc(-c3ccc4cc(Br)ccc4c3)cs2)CC1`, the result in the series on BT-474, in the series on KYSE-520 cell line, with KOPN-8, in the series on NCI-H1975 and in the series on KMS-11 was Active. The inhibition result in [1] and in [8] was “Active” each time. Moreover, the AUC at 24 h in series [2] was determined as 9.86 µM·h. In addition, the Ratio IC50 in the series filed under Homo sapiens [3] and in the series filed under Homo sapiens [11] was above 30 throughout. Also, in the series with MV4-11, the inhibition in vivo at 10 mg/kg was 44.6%. Moreover, the inhibition result is “Tde” in series [4] and “Dose-dependent effect” in [10]. Besides, the IC50 came to 1.2 µM in series [5] and 31.2 µM in [7]. For the same molecule, the inhibition entry in series [6] and in series [9] was “inactive” in each case.
